In brackets after ≈: the same amount, converted by molar mass. Activity calls are given as the source filed them. No cut-off for these calls is given here.
Legend:
[1] = tested on: Mus musculus; test: Antiobesity activity in high fat diet-induced obese C57BL/6J mouse model assessed as decrease in AUC of GTT at 20 mg/kg, ip administered for every other days for 3 weeks by GTT method; assay type: functional, organism-based
Summary of the method: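 Male C57BL/6J mice on HFC diet dosed i.p. For GTT, after 3 weeks of treatment: 6 h fast, then i.p. glucose 2 g/kg. For ITT, after 6 weeks: 6 h fast, then i.p. insulin 0.4 U/mouse. Tail-vein glucose measured at 0, 15, 30, 60 and 120 min; AUC calculated.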

[2] = tested on: 3T3-L1; test: Activation of AMPK pathway in adipogenic cocktail-induced mouse 3T3-L1 cells with SiRNA-induced AMPKalpha knock down assessed as decrease in C/EBPalpha protein expression at 1 uM after 24 hrs by Western blot analysis; assay type: cell-based
Summary of the method: (§1)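 3T3-L1 cells at 80% density transfected with 50 nM AMPKα siRNA or negative control for 24 h. Once confluent, differentiated with adipogenic cocktail with or without compound. Protein by Western blot normalized to actin. TG measured by GPO-POD kit, normalized to BCA protein, expressed as % of control.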

[3] = Toxicity in ip dosed C57BL/6J mouse administered for every other days for 6 weeks; assay type: organism-based; details: in vivo
Summary of the method: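 Male C57BL/6J mice (7–8 weeks) were fed an HFC diet (60% fat, 1% cholesterol) from week 1 and given 20 mg/kg i.p. every other day for 6 weeks from week 9, in saline with 10% ethanol and 10% castor oil, against a vehicle group. At the end, after a 6 h fast under ketamine/xylazine, plasma was taken for auto-analyzer ALT, AST, TBIL, ALB, BUN and creatinine, and tissues were weighed.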

[4] = tested on: 3T3-L1; test: Activation of AMPK pathway in adipogenic cocktail-induced mouse 3T3-L1 cells with SiRNA-induced AMPKalpha knock down assessed as decrease in TG level at 1 uM after 6 days by GPO-POD assay; assay type: cell-based; details: time 6.0 day; summary of the method: as §1
[5] = tested on: Mus musculus; test: Antiobesity activity in high fat diet-induced obese C57BL/6J mouse model assessed as decrease in TG level at 20 mg/kg, ip administered for every other days for 6 weeks by Oil-red O staining based assay; assay type: functional, organism-based
Summary of the method: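 Male C57BL/6J mice on HFC diet, dosed 20 mg/kg i.p. every other day for 6 weeks. Tissues fixed in 4% formaldehyde, paraffin-embedded, cut into 4 µm sections and stained with H&E or Oil-red O. Six random fields per sample scored blind.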

[6] = tested on: C2C12; test: Activation of AMPK pathway in mouse C2C12 cells assessed as increase in glucose uptake at 0.3 to 1 uM after 6 hrs in presence of insulin by 2-NBDG/Hoechst 33342 staining based Confocal microscopic method; assay type: cell-based; details: filed as activator, dose 0.3-1 µM
Summary of the method: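 C2C12 myoblasts kept in DMEM with 10% FBS and 1% penicillin/streptomycin at 37 °C under 5% CO2.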

[7] = tested on: 3T3-L1; test: Inhibition of mouse 3T3-L1 cells adipocyte differentiation assessed as reduction in adipogenic cocktail-induced SCD1 protein expression at 0.3 to 1 uM after 6 days by Western blot analysis; assay type: functional, cell-based; details: dose 0.3-1 µM, time 6.0 day
Summary of the method: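 3T3-L1 preadipocytes were differentiated with cocktail for 3 days, then insulin medium for 3 days, with compound (0.3 or 1 µM) present throughout. Cells were harvested on day 6 and proteins measured by Western blot, with densitometry normalized to actin.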

[8] = MRT(0 to infinity) in Sprague-Dawley rat at 2 mg/kg, iv up to 24 hrs by LC-MS/MS analysis; assay type: ADME, organism-based; details: in vivo
Summary of the method: (§2)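 Male SD rats (180–220 g, n = 3) received compound in ethanol/saline (5:95), either intravenously at 2 mg/kg or intragastrically at 5 mg/kg. Plasma was sampled at 0, 0.5, 1, 2, 4, 8, 12 and 24 h. Concentrations were measured by LC-MS/MS, and PK parameters were calculated from the concentration–time data.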

[9] = tested on: Mus musculus; test: Antiobesity activity in high fat diet-induced obese C57BL/6J mouse model assessed as LDL cholesterol level at 20 mg/kg, ip administered for every other days for 6 weeks by auto-analyzer method (reference value: 0.9 +/- 0.4 mM); assay type: functional
Summary of the method: (§3)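 Male C57BL/6J mice (7–8 weeks) fed HFC diet (60% fat, 1% cholesterol) for up to 14 weeks. From week 9, given 20 mg/kg i.p. every other day for 6 weeks in saline with 10% ethanol and 10% castor oil, or vehicle. Body weight and food intake recorded daily. At end, mice fasted 6 h, anesthetized, and blood collected into EDTA. Plasma chemistry run on an auto-analyzer; insulin by ultra-sensitive ELISA.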

[10] = tested on: Mus musculus; test: Antiobesity activity in high fat diet-induced obese C57BL/6J mouse model assessed as decrease in calorie intake at 20 mg/kg, ip administered for every other days for 6 weeks; assay type: functional, organism-based; summary of the method: as §3
[11] = Half life in Sprague-Dawley rat at 5 mg/kg, po up to 24 hrs by LC-MS/MS analysis; assay type: ADME, organism-based; details: in vivo; summary of the method: as §2
[12] = tested on: Mus musculus; test: Antiobesity activity in high fat diet-induced obese C57BL/6J mouse model assessed as decrease in fat mass at 20 mg/kg, ip administered for every other days for 6 weeks; assay type: functional, organism-based
[13] = tested on: 3T3-L1; test: Activation of AMPK pathway in mouse 3T3-L1 cells assessed as increase in NRF2 mRNA expression at 0.3 to 1 uM after 24 hrs by RT-qPCR analysis; assay type: cell-based; details: filed as activator, dose 0.3-1 µM
[14] = tested on: 3T3-L1; test: Inhibition of mouse 3T3-L1 cells adipocyte differentiation assessed as reduction in adipogenic cocktail-induced C/EBPalpha protein expression at 0.3 to 1 uM after 24 hrs by Western blot analysis; assay type: functional, cell-based; details: dose 0.3-1 µM
Summary of the method: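 3T3-L1 preadipocytes were exposed to adipogenic cocktail with compound (0.3 or 1 µM) and harvested on day 1. Lysates were resolved by SDS-PAGE, immunoblotted (primary antibody overnight at 4 °C, HRP secondary) and quantified by densitometry normalized to actin.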

[15] = Aqueous solubility in PBS buffer at pH 7.4 after 24 hrs; assay type: physicochemical
[16] = tested on: 3T3-L1; test: Activation of AMPK pathway in adipogenic cocktail-induced mouse 3T3-L1 cells with SiRNA-induced AMPKalpha knock down assessed as decrease in PPARgamma protein expression at 1 uM after 24 hrs by Western blot analysis; assay type: cell-based; summary of the method: as §1
[17] = tested on: Mus musculus; test: Antiobesity activity in high fat diet-induced obese C57BL/6J mouse model assessed as free fatty acid level at 20 mg/kg, ip administered for every other days for 6 weeks by auto-analyzer method (reference value: 1668.5 +/- 144.6 uM); assay type: functional; summary of the method: as §3
[18] = tested on: Mus musculus; test: Antiobesity activity in high fat diet-induced obese C57BL/6J mouse model assessed as ALT level at 20 mg/kg, ip administered for every other days for 6 weeks by auto-analyzer method (reference value: 231.9 +/- 18.5 U/L); assay type: functional; summary of the method: as §3
[19] = tested on: 3T3-L1; test: Activation of AMPK pathway in mouse 3T3-L1 cells assessed as increase in TFAM mRNA expression at 1 uM after 24 hrs by RT-qPCR analysis; assay type: cell-based; details: filed as activator
[20] = Half life in Sprague-Dawley rat at 2 mg/kg, iv up to 24 hrs by LC-MS/MS analysis; details: in vivo
[21] = tested on: 3T3-L1; test: Activation of AMPK pathway in mouse 3T3-L1 cells assessed as increase in […] mRNA expression at 1 uM after 24 hrs by RT-qPCR analysis; assay type: cell-based; details: filed as activator

In the case of `COc1ccc2[nH]c(-c3nc(NCCCCN4CCCC4)c4ccccc4n3)c(C=O)c2c1`, the Activity [1] is reported as “Active”, the Activity [2] is reported as “inactive” and the LD50 at 1008 h [3] is reported as 500 mg/kg. The Activity [4] was “inactive”, the Activity [5] was “Active” and the Activity [6] was “Active”. For the same compound, the inhibition [7] was “Active”, the MRT inf [8] was 5.7 h and the Activity [9] was 0.81 mM. The Activity [10] was “inactive”, the half-life [11] was 4.2 h and the Activity [12] was “Active”. The Activity [13] was “Active”, the inhibition [14] was “Active” and the solubility at 24 h [15] was 73.3 µg/mL (≈ 165 µM). For the same compound, the Activity [16] was “inactive”, the Activity [17] was 694.4 µM and the Activity [18] was 52 U/L.
For `CN(C)CCCNc1nc(-c2[nH]c3ccccc3c2C=O)nc2ccccc12`, the Activity [19] was “Active”, the half-life [20] was 3.14 h and the half-life [11] was 5.1 h. For the same compound, the solubility at 24 h [15] was 41.1 µg/mL (≈ 110 µM) and the Activity [21] was “Active”.

Reference: ChEMBL document CHEMBL4732044, “Discovery of a promising agent IQZ23 for the treatment of obesity and related metabolic disorders” (Eur J Med Chem, 2020)
